Measurements published in ChEMBL document CHEMBL1240522, “Effect of goniothalamin on the development of Ehrlich solid tumor in mice” (Bioorg Med Chem, 2010).
The source made the active and inactive calls. The rule behind the calls is not given here.

Legend:
UACC-62 = experiment: Cytotoxicity against human UACC62 cells after 48 hrs by sulforhodamine B assay; format: functional; settings: UACC-62, 48 h
Summary of the method: (§1)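 Cells grown in RPMI 1640 with 5% FBS at 37 °C, 5% CO2, with penicillin/streptomycin. Treated for 48 h with compound in DMSO/RPMI at […]. Fixed with 50% trichloroacetic acid, protein stained with sulforhodamine B and read at 540 nm. TGI (total growth inhibition) obtained by non-linear regression of the concentration–response curves.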

MCF7 = experiment: Cytotoxicity against human MCF7 cells after 48 hrs by sulforhodamine B assay; format: functional; settings: MCF7, 48 h; summary of the method: as §1
[1] = Cytotoxicity against human NCI-ADR-RES cells after 48 hrs by sulforhodamine B assay; format: functional; summary of the method: as §1
786-0 = experiment: Cytotoxicity against human 786-0 cells after 48 hrs by sulforhodamine B assay; format: functional; settings: 786-0, 48 h; summary of the method: as §1
NCI-H460 = experiment: Cytotoxicity against human NCI-H460 cells after 48 hrs by sulforhodamine B assay; format: functional; settings: NCI-H460, 48 h; summary of the method: as §1
[2] = Cytotoxicity against human PCO3 cells after 48 hrs by sulforhodamine B assay; format: functional; settings: PCO3, 48 h; summary of the method: as §1
OVCAR-3 = experiment: Cytotoxicity against human OVCAR-3 cells after 48 hrs by sulforhodamine B assay; format: functional; settings: OVCAR-3, 48 h; summary of the method: as §1
HT-29 = experiment: Cytotoxicity against human HT-29 cells after 48 hrs by sulforhodamine B assay; format: functional; settings: HT-29, 48 h; summary of the method: as §1
U-251 = experiment: Cytotoxicity against human U251 cells after 48 hrs by sulforhodamine B assay; format: functional; settings: U-251, 48 h; summary of the method: as §1
Mus musculus [3] = experiment: Acute toxicity in BALB/C mouse assessed as mortality at up to 300 mg/kg, ip after 4 hrs; format: organism-based; set-up: dose 300 mg/kg, route intraperitoneal; settings: in vivo
Summary of the method: (§2)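 Balb/C mice (20–35 g) dosed intraperitoneally at 50, 100 and 300 mg/kg. Observed for 4 h, then daily for 14 days, for body weight loss, locomotion, behaviour (agitation, lethargy), respiration, salivation, tearing eyes, cyanosis and mortality.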

Mus musculus [4] = experiment: Acute toxicity in BALB/C mouse assessed as mortality at up to 300 mg/kg, ip after 15 days; format: organism-based; set-up: dose 300 mg/kg, route intraperitoneal; settings: in vivo, 360 h; summary of the method: as §2
[5] = Antitumor activity against mouse EAC cells xenografted in BALB/C mouse assessed as inhibition of increase in tumor volume at 50 mg/kg, ip administered every 3 days measured on day 10 relative to control; format: functional; settings: Ehrlich, route intraperitoneal
Summary of the method: (§3)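 Ehrlich cells kept as ascites by weekly ip passage of 5 × 10^5 cells in mice. Balb/C mice (n = 8/group) inoculated with 2.5 × 10^6 cells into the right hind footpad. Dosed ip every third day from day 3, vehicle 0.9% saline. Tumour volume taken as plethysmometer paw volume minus basal, every third day to day 15. Reported as % inhibition vs vehicle ± SD; ANOVA.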

[6] = Antitumor activity against mouse EAC cells xenografted in BALB/C mouse assessed as inhibition of increase in tumor volume at 50 mg/kg, ip administered every 3 days measured on day 15 relative to control; format: functional; settings: Ehrlich, route intraperitoneal; summary of the method: as §3
[7] = Antitumor activity against mouse EAC cells xenografted in BALB/C mouse assessed as reduction of tumor weight at 50 mg/kg, ip administered every 3 days measured on day 15 relative to control; format: functional; settings: Ehrlich, route intraperitoneal
Summary of the method: (§4)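 Ehrlich footpad tumour model in Balb/C mice (n = 8/group, 2.5 × 10^6 cells) with ip dosing every third day from day 3 in 0.9% saline. Mice sacrificed on day 15 and both hind paws weighed. Relative tumour weight = (tumour paw − healthy paw weight)/body weight. Reported as % inhibition vs vehicle ± SD; ANOVA.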

Mus musculus [8] = experiment: Acute toxicity in BALB/C mouse assessed as reduction of body weight at up to 50 mg/kg, ip after 15 days; format: organism-based; set-up: dose 50 mg/kg, route intraperitoneal; settings: in vivo, 360 h; summary of the method: as §2
Mus musculus [9] = experiment: Antiinflammatory activity in BALB/C mouse assessed as inhibition of carrageenan-induced paw edema at 20 mg/kg, ip administered 30 mins before carrageenan challenge measured before 48 hrs by plethysmometer; format: functional, organism-based; set-up: dose 20 mg/kg
Summary of the method: (§5)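 Balb/C mice, n = 8/group. Right hind paw basal volume measured by plethysmometer. Single ip dose in 0.9% saline vehicle, then carrageenan 2.5% injected intraplantar into the right hind footpad 30 min later. Edema taken as measured minus basal volume at 1.5, 3.0, 4.5, 6.0, 24, 48 and 72 h. Expressed as % inhibition vs vehicle ± standard deviation; ANOVA.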

[10] = Antitumor activity against mouse EAC cells xenografted in BALB/C mouse assessed as reduction of tumor weight at 100 mg/kg, ip administered every 3 days measured on day 15 relative to control; format: functional; settings: Ehrlich, route intraperitoneal; summary of the method: as §4
[11] = Antitumor activity against mouse EAC cells xenografted in BALB/C mouse assessed as inhibition of tumor growth at 30 mg/kg, ip administered every 3 days measured on day 7 relative to control; format: functional; settings: Ehrlich, route intraperitoneal; summary of the method: as §3
[12] = Antitumor activity against mouse EAC cells xenografted in BALB/C mouse assessed as inhibition of tumor growth at 100 mg/kg, ip administered every 3 days measured on day 7 relative to control; format: functional; settings: Ehrlich, route intraperitoneal; summary of the method: as §3
[13] = Antitumor activity against mouse EAC cells xenografted in BALB/C mouse assessed as inhibition of tumor growth at 300 mg/kg, ip administered every 3 days measured on day 7 relative to control; format: functional; settings: Ehrlich, route intraperitoneal; summary of the method: as §3
[14] = Antitumor activity against mouse EAC cells xenografted in BALB/C mouse assessed as inhibition of tumor growth at 30 mg/kg, ip administered every 3 days measured on day 15 relative to control; format: functional; settings: Ehrlich, route intraperitoneal; summary of the method: as §3
[15] = Antitumor activity against mouse EAC cells xenografted in BALB/C mouse assessed as inhibition of tumor growth at 100 mg/kg, ip administered every 3 days measured on day 15 relative to control; format: functional; settings: Ehrlich, route intraperitoneal; summary of the method: as §3
[16] = Antitumor activity against mouse EAC cells xenografted in BALB/C mouse assessed as inhibition of tumor growth at 300 mg/kg, ip administered every 3 days measured on day 15 relative to control; format: functional; settings: Ehrlich, route intraperitoneal; summary of the method: as §3
[17] = Antitumor activity against mouse EAC cells xenografted in BALB/C mouse assessed as reduction of tumor weight at 300 mg/kg, ip administered every 3 days measured on day 15 relative to control; format: functional; settings: Ehrlich, route intraperitoneal; summary of the method: as §4
[18] = Antitumor activity against mouse EAC cells xenografted in BALB/C mouse assessed as reduction of tumor weight at 30 mg/kg, ip administered every 3 days measured on day 15 relative to control; format: functional; settings: Ehrlich, route intraperitoneal; summary of the method: as §4
Mus musculus [19] = experiment: Acute toxicity in BALB/C mouse assessed as reduction of body weight at up to 300 mg/kg, ip after 15 days; format: organism-based; set-up: dose 300 mg/kg, route intraperitoneal; settings: in vivo, 360 h; summary of the method: as §2
Mus musculus [20] = experiment: Antiinflammatory activity in BALB/C mouse assessed as inhibition of carrageenan-induced paw edema at 30 mg/kg, ip administered 30 mins before carrageenan challenge measured before 6 hrs by plethysmometer; format: functional, organism-based; set-up: dose 30 mg/kg; summary of the method: as §5
Mus musculus [21] = experiment: Antiinflammatory activity in BALB/C mouse assessed as inhibition of carrageenan-induced paw edema at 100 mg/kg, ip administered 30 mins before carrageenan challenge measured after 3 to 4.5 hrs by plethysmometer; format: functional, organism-based; set-up: dose 100 mg/kg; summary of the method: as §5
Mus musculus [22] = experiment: Antiinflammatory activity in BALB/C mouse assessed as inhibition of carrageenan-induced paw edema at 300 mg/kg, ip administered 30 mins before carrageenan challenge measured after 48 to 72 hrs by plethysmometer; format: functional, organism-based; set-up: dose 300 mg/kg; summary of the method: as §5
Mus musculus [23] = experiment: Antiinflammatory activity in BALB/C mouse assessed as inhibition of carrageenan-induced paw edema at 100 mg/kg, ip administered 30 mins before carrageenan challenge measured before 6 hrs by plethysmometer; format: functional, organism-based; set-up: dose 100 mg/kg; summary of the method: as §5
Mus musculus [24] = experiment: Antiinflammatory activity in BALB/C mouse assessed as inhibition of carrageenan-induced paw edema at 100 mg/kg, ip administered 30 mins before carrageenan challenge measured before 24 hrs by plethysmometer; format: functional, organism-based; set-up: dose 100 mg/kg; summary of the method: as §5
Mus musculus [25] = experiment: Antiinflammatory activity in BALB/C mouse assessed as inhibition of carrageenan-induced paw edema at 100 mg/kg, ip administered 30 mins before carrageenan challenge measured before 72 hrs by plethysmometer; format: functional, organism-based; set-up: dose 100 mg/kg; summary of the method: as §5
Mus musculus [26] = experiment: Antiinflammatory activity in BALB/C mouse assessed as inhibition of carrageenan-induced paw edema at 30 mg/kg, ip administered 30 mins before carrageenan challenge measured before 48 hrs by plethysmometer; format: functional, organism-based; set-up: dose 30 mg/kg; summary of the method: as §5

SMILES | TGI (UACC-62) [µM] | TGI (MCF7) [µM] | TGI [1] [µM] | TGI (786-0) [µM] | TGI (NCI-H460) [µM] | TGI [2] [µM] | TGI (OVCAR-3) [µM] | TGI (HT-29) [µM] | TGI (U-251) [µM] | Activity (Mus musculus [3]) | Activity (Mus musculus [4]) | inhibition (Mus musculus [9]) | other results
O=C1C=CC[C@@H](/C=C/c2ccccc2)O1 | 76.4 | 77 | 11.5 | 28.7 | 44.1 | 24 | > 100 | 57.6 | 24.1 | Non-toxic | Non-toxic | – | inhibition in vivo at 50 mg/kg [5]: 53.7%; inhibition in vivo at 50 mg/kg [6]: 48.7%; inhibition in vivo at 50 mg/kg [7]: 39.7%; Activity (Mus musculus [8]): Non-toxic
CN1C(C(=O)Nc2ccccn2)=C(O)c2ccccc2S1(=O)=O | – | – | – | – | – | – | – | – | – | – | – | Active | –
O=C1C=CCC(/C=C/c2ccccc2)O1 (racemic) | 23.2 | 22.7 | 6.38 | 22.4 | 36.4 | 18.2 | 18.8 | 29.2 | 18.2 | Non-toxic | Non-toxic | Active | inhibition in vivo at 100 mg/kg [10]: 31.6%; inhibition in vivo at 30 mg/kg [11]: 50%; inhibition in vivo at 100 mg/kg [12]: 41.7%; inhibition in vivo at 300 mg/kg [13]: 35.7%; inhibition in vivo at 30 mg/kg [14]: 48.5%; inhibition in vivo at 100 mg/kg [15]: 40.9%; inhibition in vivo at 300 mg/kg [16]: 66.7%; inhibition in vivo at 300 mg/kg [17]: 41.8%; inhibition in vivo at 30 mg/kg [18]: 36.7%; Activity (Mus musculus [19]): Non-toxic; inhibition (Mus musculus [20]): inactive; inhibition (Mus musculus [21]): Active; inhibition (Mus musculus [22]): Active; inhibition (Mus musculus [23]): inactive; inhibition (Mus musculus [24]): Active; inhibition (Mus musculus [25]): Active; inhibition (Mus musculus [26]): Active
